# Results taken from ChEMBL document CHEMBL3596178, “Synthesis and biological evaluation of curcumin derivatives containing NSAIDs for their anti-inflammatory activity” (Bioorg Med Chem Lett, 2015).
# The source made the active and inactive calls. The calls are words filed in the database; no cut-off is given here.
# Experiments:
# RAW264.7 = assay: Inhibition of TPA-induced cell proliferation of mouse RAW264.7 cells; assay type: functional, cell-based
# How it was run: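 RAW 264.7 macrophages; proliferation measured by MTT assay. IC50 reported as mean±SD of three independent experiments.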
# Mus musculus [1] = assay: Anti-inflammatory activity in BALB/c mouse assessed as reduction in TPA-induced ear edema by measuring weight of ear punches at 0.75 uM applied topically 6 mins before to TPA treatment; assay type: functional
# How it was run: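 Female BALB/c mice; TPA applied topically to ears, test agents applied topically 6 min before TPA. Edema read as weight of 6 mm diameter ear punch biopsies. Screening concentration 0.75 µM.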
# Mus musculus [2] = assay: Anti-inflammatory activity in BALB/c mouse model of TPA-induced ear edema assessed as reduction in inflammatory cells infiltration at 0.75 uM applied topically 6 mins before to TPA treatment by H and E staining method; assay type: functional, organism-based
# How it was run: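 Female BALB/c mouse ears pretreated topically with agents or acetone (control), then TPA applied topically. Ear sections stained with H&E and assessed histologically for epidermal hyperkeratosis, stratum corneum thickening and inflammatory cell infiltration.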
# Mus musculus [3] = assay: Anti-inflammatory activity in BALB/c mouse model of TPA-induced ear edema assessed as reduction in Ikappa-Balpha phosphorylation level at 0.75 uM applied topically 6 mins before to TPA treatment by immunohistochemistry; assay type: functional, organism-based
# How it was run: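 TPA-induced ear edema in BALB/c mice, agents applied topically before TPA. Ear tissue examined immunohistochemically with an anti-phospho-Ser36 IκBα antibody and a nonphosphorylated IκB antibody.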
# Mus musculus [4] = assay: Anti-inflammatory activity in BALB/c mouse model of TPA-induced ear edema assessed as reduction in IKK activity level at 0.75 uM applied topically 6 mins before to TPA treatment by immunohistochemistry; assay type: functional, organism-based
# Mus musculus [5] = assay: Anti-inflammatory activity in BALB/c mouse model of TPA-induced ear edema assessed as reduction in IL-6 levels at 0.75 uM applied topically 6 mins before to TPA treatment by immunohistochemistry; assay type: functional, organism-based
# Mus musculus [6] = assay: Anti-inflammatory activity in BALB/c mouse model of TPA-induced ear edema assessed as reduction in p65 nuclear translocation at 0.75 uM applied topically 6 mins before to TPA treatment by immunohistochemistry; assay type: functional, organism-based
# How it was run: (§1)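 TPA-induced ear edema in BALB/c mice, agents applied topically before TPA. Ear tissue examined immunohistochemically with a nonphosphorylated p65 antibody and an anti-phospho-Ser536 p65 antibody.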
# Mus musculus [7] = assay: Anti-inflammatory activity in BALB/c mouse model of TPA-induced ear edema assessed as reduction in IL-1beta levels at 0.75 uM applied topically 6 mins before to TPA treatment by immunohistochemistry; assay type: functional, organism-based
# Mus musculus [8] = assay: Anti-inflammatory activity in BALB/c mouse model of TPA-induced ear edema assessed as reduction in TNFalpha levels at 0.75 uM applied topically 6 mins before to TPA treatment by immunohistochemistry; assay type: functional, organism-based
# Mus musculus [9] = assay: Anti-inflammatory activity in BALB/c mouse model of TPA-induced ear edema assessed as reduction in phosphorylated p65 level at 0.75 uM applied topically 6 mins before to TPA treatment by immunohistochemistry; assay type: functional, organism-based; how it was run: as §1
SMILES,IC50 (RAW264.7) [µM],inhibition (INH) (Mus musculus [1]) [%],other results
COc1cc(/C=C/C(=O)CC(=O)/C=C/c2ccc(OC(=O)c3cc(-c4ccc(F)cc4F)ccc3O)c(OC)c2)ccc1OC(=O)c1cc(-c2ccc(F)cc2F)ccc1O,> 30,85,–
COc1cc(/C=C/C(=O)CC(=O)/C=C/c2ccc(OC(=O)c3ccccc3Nc3cccc(C)c3C)c(OC)c2)ccc1O,28,78,–
O=C(O)c1ccccc1O,–,–,inhibition (Mus musculus [2]): Active
COc1cc(/C=C/C(=O)CC(=O)/C=C/c2ccc(OC(=O)CCc3nc(-c4ccccc4)c(-c4ccccc4)o3)c(OC)c2)ccc1O,19.3,75,–
COc1cc(/C=C/C(=O)CC(=O)/C=C/c2ccc(OC(=O)c3ccccc3Nc3cccc(C)c3C)c(OC)c2)ccc1OC(=O)c1ccccc1Nc1cccc(C)c1C,> 30,10,–
O=C(Oc1ccccc1C(=O)O)c1ccccc1O,–,–,inhibition (Mus musculus [2]): Active
COc1cc(/C=C/C(=O)CC(=O)/C=C/c2ccc(OC(=O)C(C)c3ccc(CC(C)C)cc3)c(OC)c2)ccc1OC(=O)C(C)c1ccc(CC(C)C)cc1 (stereo unspecified),7.36,–,–
COc1cc(/C=C/C(=O)CC(=O)/C=C/c2ccc(OC(=O)C(C)c3cccc(C(=O)c4ccccc4)c3)c(OC)c2)ccc1OC(=O)C(C)c1cccc(C(=O)c2ccccc2)c1 (stereo unspecified),> 30,10,–
"COc1ccc2cc(C(C)C(=O)Oc3ccc(/C=C/C(=O)CC(=O)/C=C/c4ccc(O)c(OC)c4)cc3OC)ccc2c1 (single isomer, unassigned)",18.7,87.8,–
COc1cc(/C=C/C(=O)CC(=O)/C=C/c2ccc(OC(=O)c3ccccc3OC(C)=O)c(OC)c2)ccc1OC(=O)c1ccccc1OC(C)=O,> 30,87.8,–
CCc1cccc2c3c([nH]c12)C(CC)(CC(=O)Oc1ccc(/C=C/C(=O)CC(=O)/C=C/c2ccc(OC(=O)CC4(CC)OCCc5c4[nH]c4c(CC)cccc54)c(OC)c2)cc1OC)OCC3 (stereo unspecified),> 30,–,–
COc1ccc2c(c1)c(CC(=O)Oc1ccc(/C=C/C(=O)CC(=O)/C=C/c3ccc(OC(=O)Cc4c(C)n(C(=O)c5ccc(Cl)cc5)c5ccc(OC)cc45)c(OC)c3)cc1OC)c(C)n2C(=O)c1ccc(Cl)cc1,> 30,10,–
COc1cc(/C=C/C(=O)CC(=O)/C=C/c2ccc(OC(=O)c3ccccc3O)c(OC)c2)ccc1OC(=O)c1ccccc1O,6.11,38.5,–
COc1cc(/C=C/C(=O)CC(=O)/C=C/c2ccc(OC(=O)c3ccccc3O)c(OC)c2)ccc1O,> 30,91.8,inhibition (Mus musculus [3]): Active; inhibition (Mus musculus [4]): Active; inhibition (Mus musculus [5]): Active; inhibition (Mus musculus [6]): Active; inhibition (Mus musculus [2]): Active; inhibition (Mus musculus [7]): Active
COc1cc(/C=C/C(=O)CC(=O)/C=C/c2ccc(OC(=O)c3ccccc3OC(=O)c3ccccc3O)c(OC)c2)ccc1O,> 30,10,–
COc1cc(/C=C/C(=O)CC(=O)/C=C/c2ccc(OC(=O)c3ccccc3Nc3cccc(C(F)(F)F)c3)c(OC)c2)ccc1OC(=O)c1ccccc1Nc1cccc(C(F)(F)F)c1,12.9,10,–
COc1cc(/C=C/C(=O)CC(=O)/C=C/c2ccc(OC(=O)c3ccccc3Nc3cccc(Cl)c3C)c(OC)c2)ccc1O,9.2,85,–
COc1cc(/C=C/C(=O)CC(=O)/C=C/c2ccc(OC(=O)CCc3nc(-c4ccccc4)c(-c4ccccc4)o3)c(OC)c2)ccc1OC(=O)CCc1nc(-c2ccccc2)c(-c2ccccc2)o1,> 30,10,–
COc1cc(/C=C/C(=O)CC(=O)/C=C/c2ccc(OC(=O)c3ccccc3Nc3cccc(Cl)c3C)c(OC)c2)ccc1OC(=O)c1ccccc1Nc1cccc(Cl)c1C,28,10,–
COc1ccc2cc([C@@H](C)C(=O)Oc3ccc(/C=C/C(=O)CC(=O)/C=C/c4ccc(OC(=O)[C@H](C)c5ccc6cc(OC)ccc6c5)c(OC)c4)cc3OC)ccc2c1,> 30,10,–
COc1cc(/C=C/C(=O)CC(=O)/C=C/c2ccc(OC(=O)c3ccccc3OC(C)=O)c(OC)c2)ccc1O,> 30,10,–
COc1cc(/C=C/C(=O)CC(=O)/C=C/c2ccc(OC(=O)c3ccccc3Nc3cccc(C(F)(F)F)c3)c(OC)c2)ccc1O,5.54,90,–
CCc1cccc2c3c([nH]c12)C(CC)(CC(=O)Oc1ccc(/C=C/C(=O)CC(=O)/C=C/c2ccc(O)c(OC)c2)cc1OC)OCC3 (stereo unspecified),25.3,10,–
COc1cc(/C=C/C(=O)CC(=O)/C=C/c2ccc(OC(=O)C(C)c3cccc(C(=O)c4ccccc4)c3)c(OC)c2)ccc1O (stereo unspecified),8.98,68.8,–
COc1cc(/C=C/C(=O)CC(=O)/C=C/c2ccc(OC(=O)Cc3ccccc3Nc3c(Cl)cccc3Cl)c(OC)c2)ccc1OC(=O)Cc1ccccc1Nc1c(Cl)cccc1Cl,> 30,10,–
COc1cc(/C=C/C(=O)CC(=O)/C=C/c2ccc(OC(=O)c3ccccc3OC(=O)c3ccccc3O)c(OC)c2)ccc1OC(=O)c1ccccc1OC(=O)c1ccccc1O,> 30,93.3,inhibition (Mus musculus [3]): Active; inhibition (Mus musculus [4]): Active; inhibition (Mus musculus [8]): Active; inhibition (Mus musculus [2]): Active; inhibition (Mus musculus [9]): Active
COc1cc(/C=C/C(=O)CC(=O)/C=C/c2ccc(O)c(OC)c2)ccc1O [CURCUMIN],22.9,–,–
COc1cc(/C=C/C(=O)CC(=O)/C=C/c2ccc(OC(=O)C(C)c3ccc(CC(C)C)cc3)c(OC)c2)ccc1O (stereo unspecified),> 30,91.8,–
COc1cc(/C=C/C(=O)CC(=O)/C=C/c2ccc(OC(=O)Cc3ccccc3Nc3c(Cl)cccc3Cl)c(OC)c2)ccc1O,> 30,10,–
COc1cc(/C=C/C(=O)CC(=O)/C=C/c2ccc(OC(=O)c3cc(-c4ccc(F)cc4F)ccc3O)c(OC)c2)ccc1O,12.9,10,–
